Measured values as given in ChEMBL document CHEMBL1150942, “Anti-AIDS agents. 30. Anti-HIV activity of oleanolic acid, pomolic acid, and structurally related triterpenoids” (J Nat Prod, 1998).
Values after ≈ are worked out from the molar mass of the structure shown.

How the values were obtained:
[1] = system: Human immunodeficiency virus 1; test: Inhibition of HIV-1 replication in acutely infected human H9 cells after 4 days; conditions: H9, 96 h
[2] = Therapeutic index, ratio of IC50 for human H9 cells to EC50 for HIV1 3B; format: cell-based; conditions: for selectivity ratio: H9 cells (cytotoxicity IC50) and HIV-1 3B (antiviral EC50)
Method in brief: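 TI calculated as IC50 (Coulter counts of mock-infected cells after 4 days) divided by EC50 (day-4 supernatant p24 ELISA of infected cells). Both were read from the same 4-day plates.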

H9 cells (Homo sapiens) = test: Cytotoxicity against human H9 cells after 4 days
[3] = system: Human immunodeficiency virus 1; test: Antiviral activity against HIV1 in human H9 cells after 4 days; conditions: h9, 96 h
[4] = Homo sapiens, H9, 96 h, read-out: IC50

| Structure (SMILES) | EC50 [1] | Activity [3] | selectivity ratio [2] | IC50 (H9 cells (Homo sapiens); [4]) | IC50 (H9 cells (Homo sapiens); h9) | Ratio IC50/EC50 ([2]; h9) |
| --- | --- | --- | --- | --- | --- | --- |
| CC1(C)CC[C@]2(C(=O)O)CC[C@]3(CO)C(=CC[C@@H]4[C@@]5(C)CC[C@H](O)C(C)(C)[C@@H]5CC[C@]43C)[C@@H]2C1 | 4.4 µg/mL (≈ 9.31 µM) |  | 5.7 | 25 µg/mL (≈ 52.9 µM) |  |  |
| C[C@@H]1CC[C@]2(C(=O)O)CC[C@]3(C)C(=CC[C@@H]4[C@@]5(C)[C@H](O)[C@@H](O)[C@@H](O)C(C)(C)[C@@H]5CC[C@]43C)[C@@H]2[C@]1(C)O | 35 µg/mL (≈ 69.3 µM) |  | > 2.9 | > 100 µg/mL |  |  |
| CC1(C)CC[C@]2(C(=O)O)CC[C@]3(C)C(=CC[C@@H]4[C@@]5(C)CC[C@H](O)C(C)(C)[C@@H]5CC[C@]43C)[C@@H]2C1 [OLEANOLIC_ACID] |  |  |  | 21.8 µg/mL (≈ 47.7 µM) |  |  |
| C[C@@H]1CC[C@]2(C(=O)O)CC[C@]3(C)C(=CC[C@@H]4[C@@]5(C)[C@H](O)[C@H](O)[C@H](O)C(C)(C)[C@@H]5CC[C@]43C)[C@@H]2[C@]1(C)O |  | Not Active |  | > 20 µg/mL |  |  |
| C[C@H]1[C@H](C)CC[C@]2(C(=O)O)CC[C@]3(C)C(=CC[C@@H]4[C@@]5(C)C[C@@H](O)[C@H](O)[C@@](C)(CO)[C@@H]5CC[C@]43C)[C@H]12 [ASIATIC ACID] |  | Not Active |  | 9 µg/mL (≈ 18.4 µM) |  |  |
| CC1(C)CC[C@]2(C(=O)O)CC[C@]3(C)C(=CC[C@@H]4[C@@]5(C)CC[C@H](OC(=O)CC(C)(C)C(=O)O)C(C)(C)[C@@H]5CC[C@]43C)[C@@H]2C1 |  |  | 22400 | 11.2 µg/mL (≈ 19.2 µM) |  |  |
| CC1(C)CC[C@]2(C(=O)O)CC[C@]3(C)C(=CC[C@@H]4[C@@]5(C)CC[C@H](OC(=O)CC6(CC(=O)O)CCCC6)C(C)(C)[C@@H]5CC[C@]43C)[C@@H]2C1 |  |  | 3.9 | 4.7 µg/mL (≈ 7.52 µM) |  |  |
| CC1(C)CC[C@]2(C(=O)O)CC[C@]3(C)C(=CC[C@@H]4[C@@]5(C)CC[C@H](OC(=O)CCCC(=O)O)C(C)(C)[C@@H]5CC[C@]43C)[C@@H]2C1 |  |  | 2.1 | 14.6 µg/mL (≈ 25.6 µM) |  |  |
| C=C(C)[C@@H]1CC[C@]2(C(=O)O)CC[C@]3(C)[C@H](CC[C@@H]4[C@@]5(C)C[C@@H](O)[C@H](O)C(C)(C)[C@@H]5CC[C@]43C)[C@@H]12 [ALPHITOLIC ACID] | 20 µg/mL (≈ 42.3 µM) |  | 0.25 | 4 µg/mL (≈ 8.46 µM) |  |  |
| CC1(C)CC[C@]2(C(=O)O)CC[C@]3(C)C(=CC[C@@H]4[C@@]5(C)C[C@@H](O)[C@H](O)[C@@](C)(CO)[C@@H]5CC[C@]43C)[C@@H]2C1 (stereo in doubt; 2) [ARJUNOLIC ACID] |  |  |  |  | 8 µg/mL (≈ 16.4 µM) |  |
| C[C@@H]1CC[C@]2(C(=O)O)CC[C@]3(C)C(=CC[C@@H]4[C@@]5(C)[C@H](O)C(=O)[C@H](O)C(C)(C)[C@@H]5CC[C@]43C)[C@@H]2[C@]1(C)O |  | Not Active |  | 40 µg/mL (≈ 79.6 µM) |  |  |
| CC(C)(CC(=O)O)CC(=O)O[C@H]1CC[C@]2(C)[C@H]3CC=C4[C@@H]5CC(C)(C)CC[C@]5(C(=O)O)CC[C@@]4(C)[C@]3(C)CC[C@H]2C1(C)C |  |  | 9.3 | 14.2 µg/mL (≈ 23.7 µM) |  |  |

Now from value to compound, other results behind:

| EC50 [1] | Activity [3] | Structure (SMILES) | selectivity ratio [2] | IC50 (H9 cells (Homo sapiens); [4]) | IC50 (H9 cells (Homo sapiens); h9) | Ratio IC50/EC50 ([2]; h9) |
| --- | --- | --- | --- | --- | --- | --- |
| 8.3 µg/mL (≈ 14.2 µM) |  | C[C@@H](CC(=O)O)CC(=O)O[C@H]1CC[C@]2(C)[C@H]3CC=C4[C@@H]5CC(C)(C)CC[C@]5(C(=O)O)CC[C@@]4(C)[C@]3(C)CC[C@H]2C1(C)C | 3.3 | 27.5 µg/mL (≈ 47 µM) |  |  |
| 2 µg/mL (≈ 4.38 µM) |  | C[C@H]1[C@H](C)CC[C@]2(C(=O)O)CC[C@]3(C)C(=CC[C@@H]4[C@@]5(C)CC[C@H](O)C(C)(C)[C@@H]5CC[C@]43C)[C@H]12 [URSOLIC ACID] | 3.3 | 6.5 µg/mL (≈ 14.2 µM) |  |  |
| 15 µg/mL (≈ 30.7 µM) |  | CC1(C)CC[C@]2(C(=O)O)CC[C@]3(C)C(=CC[C@@H]4[C@@]5(C)C[C@@H](O)[C@H](O)[C@@](C)(CO)[C@@H]5CC[C@]43C)[C@@H]2C1 (stereo in doubt; 3) [ARJUNOLIC ACID] |  |  | 36 µg/mL (≈ 73.7 µM) |  |
| 1.1 µg/mL (≈ 1.79 µM) |  | CC[C@@](C)(CC(=O)O)CC(=O)O[C@H]1CC[C@]2(C)[C@H]3CC=C4[C@@H]5CC(C)(C)CC[C@]5(C(=O)O)CC[C@@]4(C)[C@]3(C)CC[C@H]2C1(C)C | 4.1 | 4.4 µg/mL (≈ 7.18 µM) |  |  |
|  | Not Active | C[C@@H]1CC[C@]2(C(=O)O)CC[C@]3(C)C(=CC[C@@H]4[C@@]5(C)C[C@@H](O)[C@H](O)C(C)(C)[C@@H]5CC[C@]43C)[C@@H]2[C@]1(C)O [TOMENTIC ACID] |  | 15 µg/mL (≈ 30.7 µM) |  |  |
| 6.1 µg/mL (≈ 11 µM) |  | CC1(C)CC[C@]2(C(=O)O)CC[C@]3(C)C(=CC[C@@H]4[C@@]5(C)CC[C@H](OC(=O)CCC(=O)O)C(C)(C)[C@@H]5CC[C@]43C)[C@@H]2C1 [OLEANOLIC ACID 3-O-SUCCINATE] | 1.1 | 6.5 µg/mL (≈ 11.7 µM) |  |  |
| 4 µg/mL (≈ 8.46 µM) |  | C[C@H]1[C@H](C)CC[C@]2(C(=O)O)CC[C@]3(C)C(=CC[C@@H]4[C@@]5(C)C[C@@H](O)[C@H](O)C(C)(C)[C@@H]5CC[C@]43C)[C@H]12 [COROSOLIC ACID] | 2 | 8 µg/mL (≈ 16.9 µM) |  |  |
| 0.5 µg/mL |  | CC1(C)CC[C@]2(C(=O)[O-])CC[C@]3(C)C(=CC[C@@H]4[C@@]5(C)CC[C@H](O)C(C)(C)[C@@H]5CC[C@]43C)[C@@H]2C1.[K+] |  | 34.3 µg/mL |  | 68.6 |
| 1.4 µg/mL (≈ 2.96 µM) |  | C[C@@H]1CC[C@]2(C(=O)O)CC[C@]3(C)C(=CC[C@@H]4[C@@]5(C)CC[C@H](O)C(C)(C)[C@@H]5CC[C@]43C)[C@@H]2[C@]1(C)O [POMOLIC ACID] | 16.6 | 23.3 µg/mL (≈ 49.3 µM) |  |  |
|  | Not Active | CC1(C)CC[C@]2(C(=O)O)CC[C@]3(C)C(=CC[C@@H]4[C@@]5(C)CC[C@H](OC(=O)C(C)(C)CC(=O)O)C(C)(C)[C@@H]5CC[C@]43C)[C@@H]2C1 |  | 9.7 µg/mL (≈ 16.6 µM) |  |  |
|  | Not Active | C[C@@H]1CC[C@]2(C(=O)O)CC[C@]3(C)C(=CC[C@@H]4[C@@]5(C)C[C@@H](O)[C@@H](O)C(C)(C)[C@@H]5CC[C@]43C)[C@@H]2[C@]1(C)O [EUSCAPHIC ACID] |  | 37.5 µg/mL (≈ 76.7 µM) |  |  |
| 0.11 µg/mL (≈ 0.242 µM) |  | CC1(C)CC[C@]2(C(=O)O)CC[C@]3(C)C(=CC[C@@H]4[C@@]5(C)CCC(=O)C(C)(C)[C@@H]5CC[C@]43C)[C@@H]2C1 [OLEANONIC ACID] | 7.3 | 0.8 µg/mL (≈ 1.76 µM) |  |  |
| 20 µg/mL (≈ 41.1 µM) |  | C[C@@H]1CC[C@]2(C(=O)O)CC[C@]3(C)C(=CC[C@@H]4[C@@]5(C)CC(=O)[C@H](O)C(C)(C)[C@@H]5CC[C@]43C)[C@@H]2[C@]1(C)O | 2 | 40 µg/mL (≈ 82.2 µM) |  |  |
|  | Not Active | CC1(C)CC[C@]2(C(=O)O)CC[C@]3(C)C(=CC[C@@H]4[C@@]5(C)CC[C@H](OC(=O)COCC(=O)O)C(C)(C)[C@@H]5CC[C@]43C)[C@@H]2C1 |  | 22.1 µg/mL (≈ 38.6 µM) |  |  |
